The entries come from a sample that favours hits as a whole.
INS promoter act = TRM-6 insulin promoter activation | activation, % at 2 µM | TRM-6 cells (human fetal islet line), insulin promoter eGFP reporter, imaging; plate-scaled: unstimulated 0, stimulated control 100 | 130,000 tested, 0.81% active;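 active = activation at 2 µM above a set limit, confirmed on inspection of the cell images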;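 also: share of cells whose green reporter signal exceeds an intensity cutoff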
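System – TRM-6 insulin promoter–eGFP reporter cells · Probe or stimulus – 0.75 µM tamoxifen as reporter inducer · Dosing – single-point 2 µM compound dose · Incubation – tamoxifen pre-incubation 15 h overnight, then compound exposure 48 h at 37 °C · Measured by – fixed-cell fluorescence microscopy, eGFP plus Hoechst · Evaluation – percent GFP-positive cells normalized to per-plate controls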
The depositor's hits bear a star.

SMILES	INS promoter act
c1ccc2c(c1)CCN(Cc1nnnn1Cc1ccc3c(c1)OCO3)C2	-7
O=C(c1ccco1)N1CCN(S(=O)(=O)Cc2ccc(Cl)cc2)CC1	420*
O=C(NCC(=O)N(c1ccc2c(c1)OCCO2)C(C(=O)NC1CCCC1)c1ccco1)c1ccco1 (configuration not stated)	-10
CC(C)Cn1c(N)c(C(=O)CSc2nnnn2C)c(=O)n(C)c1=O	-9
Clc1cccc(Cl)c1-c1nnc2cccc(Cl)n12	342
Cc1ccc(S(=O)(=O)CCC(=O)N2CCc3ccccc32)cc1	4
COc1ccc(OC)c2c1nc1n2CCS1	3
CCCC(C(=O)NC1CCCCC1)N(Cc1ccco1)C(=O)CNS(=O)(=O)c1ccccc1 (configuration not stated)	77*
COc1ccc(NC(=O)CC(C)c2ccccc2)c([N+](=O)[O-])c1 (configuration not stated)	443*
CCCc1cc(=O)[nH]c(SCc2cccnc2)n1	342
O=c1[nH]c2cc3c(cc2cc1CN(CCCO)Cc1nnnn1Cc1ccc(F)cc1)OCO3	0
CC(=O)Nc1cccc(NC(=O)CSc2nnnn2C(C)C)c1	3
CC(=O)Nc1ccc(C(=O)NNC(=O)Cc2ccccc2)cc1	-7
Cc1ccc(-c2nnn(CC(=O)N(CC(=O)NC(C)C)c3cnc4ccccc4c3)n2)o1	-71
COc1cc(OC)c2c(c1)C(=O)OC2	7
CC12CN3CC(C)(CN(C1)C3c1ccc3c(c1)OCO3)C2=O (configuration not stated)	438*
O=C(O/N=C/c1cccc([N+](=O)[O-])c1)C1CC1	209*
CCC(=O)c1ccc(OCC(=O)NCC2(N3CCCCC3)CCCCC2)cc1	7
O=C(CN1C(=O)C2CC=CCC2C1=O)NC1CCCc2ccccc21 (configuration not stated)	83*
O=C(NCCCn1ccnc1)c1ccc(Br)o1	6
CCN(CC)S(=O)(=O)c1cccc(-c2nnc(SCC(=O)N3CCC(C(=O)O)CC3)n2N)c1	-6
O=C(NCc1ccc(OC(F)(F)F)cc1)C1CC(c2ccccc2[N+](=O)[O-])=NO1 (configuration not stated)	-7
CC(NS(=O)(=O)c1ccc(CCC(=O)NCc2cccnc2)cc1)c1ccccc1 (configuration not stated)	133
N#C/C(=C\Nc1ccccc1SC(F)(F)F)c1nc(-c2ccccc2)cs1	4
COC(=O)c1ccccc1NC(=O)CSc1nnc(-c2cccnc2)n1N	-5
SMILES	INS promoter act
CCOC(=O)C1=C(Nc2ccccc2)CC(C)(O)C(C(=O)OCC)C1c1ccc(Cl)cc1 (configuration not stated)	2
O=C1OC(c2ccc(F)cc2)=C/C1=C\c1ccc([N+](=O)[O-])o1	169
COCCN(C(=O)c1csnn1)C(C(=O)NC(C)(C)C)c1cccc(OC)c1 (configuration not stated)	-5
CCN1c2ccccc2NC2C1C(C(C)=O)C(=O)N2c1ccc(Cl)cc1 (configuration not stated)	133*
CCOc1ccc(NC(=O)Cn2c(=O)oc3ccccc32)cc1	-7
CC(OC(=O)C1=COCCO1)C(=O)Nc1ccccc1C#N (configuration not stated)	5
C/C(=N\NC(=O)c1c(C)nc2ccccn12)c1ccco1	-73
C=CCNC(=O)CC1C(=O)NCCN1Cc1c(F)cccc1Cl (configuration not stated)	4
O=C(COc1ccc(F)cc1)Nc1ccc(-n2cnnn2)cc1	-3
CCOC(=O)CSc1snnc1-c1ccccc1	0
Cc1ccccc1N1C(=O)C(Oc2ccc(Cl)cc2)C1CNC(C)(C)C (configuration not stated)	0
Cc1cccn2c(=O)c3cc(C#N)c(=O)n(CC4CCCO4)c3nc12 (configuration not stated)	3
CCOC(=O)c1ccc2c(c1)nc(-c1ccc(F)cc1)c1nccn12	-10
COc1ccc(C(=O)N2CCc3ccccc32)cc1	-6
O=C(c1ccccc1-c1ccccc1)N1CCCC1	520*
O=C(CNCC1CCCCC1)Nc1ccc(OC(F)(F)F)cc1	-8
CCn1c(SC/C=C/c2ccccc2)nnc1-c1cccs1	191
Cc1nnc(SCC(=O)c2ccc(Cl)cc2)s1	-71
Cn1c(=NC(=O)COc2ccccc2)sc2ccccc21	0
N#C/C(=C\c1sc(N2CCOCC2)nc1-c1ccccc1)C(=O)Nc1cccc2ccccc12	223*
CC(=O)c1cnc2cc(-c3cccc(Br)c3)nn2c1C	7
O=C(c1ccc(S(=O)(=O)c2ccccc2)cc1)N1CCc2ccccc2C1	6
COc1ccc(-c2nn(C)c(=O)c3ccccc23)cc1CNC(=O)CN1CCOCC1	98
COc1cc(/C=C(\C#N)c2nc3ccccc3n2C)cc(OC)c1O	479*
CC/C(=C/c1sc2ccccc2[n+]1CC)SC	0
SMILES	INS promoter act
CC(NC(=O)C(=O)NCCC1=CCCCC1)c1ccccc1 (configuration not stated)	3
O=CNc1ccc(S(=O)(=O)NCc2ccccc2)cc1	-9
CCOc1ccc(NC(=O)CCn2cccc2)cc1	-73
COc1ccc(C2=CC(=O)OC(C)(c3ccccc3)O2)cc1 (configuration not stated)	-2
CC(C)(C)NC(=O)/C=C/c1ccc(C(F)(F)F)cc1	322*
COc1ccc(Nc2nc(NC(C)(C)C)nc(N3CCOCC3)n2)c(OC)c1	5
Fc1ccc(C(c2nnnn2Cc2ccco2)N2CCN(C3CCCCC3)CC2)cc1 (configuration not stated)	89*
COc1cc(S(=O)(=O)Nc2ccc(C)cc2)ccc1N=Cc1c(C)[nH]n(-c2ccccc2)c1=O	-72
CC(C)(C)NC(=O)c1ccc(NC(=O)C2COc3ccccc3O2)cc1 (configuration not stated)	9
O=C(COC(=O)c1cccnc1Cl)c1cccc(Cl)c1	-4
Cn1c(Nn2cnnc2)nc2ccccc21	121*
O=C(/C=C/c1ccc(N2CCC(c3ccccc3)=N2)cc1)c1ccccc1	456*
CCC(=O)NCCc1nc2cc(NC(=O)c3ccc(OC)cc3)ccc2n1C	108
O=C(Nn1cnnc1)c1cc2c(s1)CCCCC2	-77
COc1cccc(NC(=O)C(=O)N/N=C/c2cc(C)n(-c3ccc(Cl)c(Cl)c3)c2C)c1	-3
COC(=O)c1ccc(Cl)cc1NC(=O)/C=C/c1ccc(C)o1	-4
O=C(Cn1c(=S)[nH]c2ccccc2c1=O)N1CCN(c2ccc(F)cc2)CC1	0
CC[n+]1c(/C=C/C=C/N(C(C)=O)c2ccccc2)sc2cc(OC)ccc21	270*
COC(=O)c1[nH]c2ccc(C)cc2c1NC(=O)CN1CCCc2ccccc21	166
O=C(C1CCC(N2C(=O)C3CC=CCC3C2=O)CC1)N1CCCCC1 (configuration not stated)	-1
COC(=O)CN1C(=O)S/C(=C/c2ccc(N3CCCCC3)o2)C1=O	184*
Cc1c(NC(=O)CN2C(=O)NC3(CCCCC3)C2=O)c(=O)n(-c2ccccc2)n1C	-8
CCN(C(=O)CN1CCN(S(=O)(=O)c2ccccc2C(F)(F)F)CC1)c1c(N)n(Cc2ccccc2)c(=O)[nH]c1=O	8
CCCC(=O)NCCc1ccc(S(N)(=O)=O)cc1	3
CC1=NN(C(=O)c2c(Br)c(C)nn2C)C(O)(C(F)(F)F)C1 (configuration not stated)	0
Cc1ccc(-c2nnn(CC(=O)N(CC3CCCO3)C(C(=O)NC3CCCC3)c3ccc(F)cc3)n2)o1 (configuration not stated)	500*
Cc1ccc(C(C(=O)NC2CCCC2)N(Cc2cccs2)C(=O)c2csnn2)o1 (configuration not stated)	0

High-throughput results: PubChem BioAssay, Columbia University Molecular Screening Center
